MrgX1 allo act = positive allosteric modulators of MrgX1, primary screen, HEK293 cells, Fluo-4 calcium flux. Mas-related G-protein coupled receptor member X1 (Homo sapiens), Q96LB2. FDSS; active compounds read high. B-score at 10 µM. 0.63% of 310,000 active;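 active = plate-corrected calcium response at least 3 library SD above typical, normal starting fluorescence, not activating the receptor alone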;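 also: compound read alongside a low EC10 to EC30 dose of BAM8-22 agonist; peak minus trough fluorescence over baseline measured at the second addition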
Target sequence (Q96LB2 whole entry, looked up): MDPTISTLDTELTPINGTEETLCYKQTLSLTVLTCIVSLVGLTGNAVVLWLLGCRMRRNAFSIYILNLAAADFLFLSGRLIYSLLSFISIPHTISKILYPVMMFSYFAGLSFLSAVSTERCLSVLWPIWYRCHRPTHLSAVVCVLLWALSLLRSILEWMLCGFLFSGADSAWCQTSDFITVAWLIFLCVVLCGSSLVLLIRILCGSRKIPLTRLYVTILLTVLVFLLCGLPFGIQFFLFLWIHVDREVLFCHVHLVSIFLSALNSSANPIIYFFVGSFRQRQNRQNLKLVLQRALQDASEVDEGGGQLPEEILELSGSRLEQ
MrgX1 antag = antagonists of human MrgX1 receptor, primary screen, HEK293 cells, Fluo-4 calcium flux; AID 588676, 2011; Mas-related G-protein coupled receptor member X1 (Homo sapiens), Q96LB2; 1.3% of 310,000 active; BAM8-22 antagonism; active compounds read low; B-score at 10 µM;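 active = calcium-response B-score plate-corrected more than 3 library SD below zero, starting fluorescence within 5 deviations, no agonist response on first addition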;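 also: peak minus trough fluorescence over baseline after final BAM8-22 challenge near maximal dose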
Lipid droplet = inhibitors of hepatocyte lipid droplet formation, primary screen, imaging, high-throughput imaging, BODIPY stain | 0.4% of 240,000 active | AML12 mouse hepatocytes, oleate lipid droplets | AID 1656, 2009 | inhibition, % at 6.5 µM;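 active = lipid droplet intensity inhibited by at least 50%, with more than 500 cells counted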
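System: AML12 hepatocytes (mouse). Probe or stimulus: oleic acid at 100 µM to induce lipid droplet formation. Times: overnight treatment with compound plus oleate. Detection: Image-based BODIPY and DAPI two-channel analysis. Evaluation: percent inhibition of filter-corrected integrated lipid droplet intensity per well.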
RGS4 inh = RGS4 inhibitors, primary screen, cell-based, HEK293 M3R inducible RGS4, calcium flux. Regulator of G-protein signaling 4 (Homo sapiens), P49798. Fluo-4 calcium flux; active compounds read high; triggered by carbachol at its EC20. B-score at 10 µM. 0.45% of 310,000 active;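 active = B-score, a plate-corrected calcium signal, over three deviations above library mean, with baseline fluorescence within five deviations of library mean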;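 also: RGS4 expression induced by doxycycline in cells with stable M3 receptor; B-score is computed from the integrated fluorescence ratio over baseline after carbachol; higher B-score means a larger calcium signal and so more RGS4 inhibition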
Target sequence (P49798 whole entry, looked up): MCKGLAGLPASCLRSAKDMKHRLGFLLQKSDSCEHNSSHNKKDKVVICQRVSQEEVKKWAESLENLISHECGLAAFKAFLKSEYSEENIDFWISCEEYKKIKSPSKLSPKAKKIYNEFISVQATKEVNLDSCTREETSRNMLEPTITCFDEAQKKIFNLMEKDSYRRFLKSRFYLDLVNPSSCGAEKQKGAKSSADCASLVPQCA
MrgX1 agonist = agonists of human MrgX1 receptor, primary screen, HEK293 cells, Fluo-4 calcium flux | 0.44% of 310,000 active | B-score at 10 µM | Fluo-4 calcium fluorescence, agonist mode; active compounds read high | AID 588627, 2011;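 active = calcium response B-score plate-corrected fluorescence ratio at least 3 library SD, with starting fluorescence B-score inside 5 SD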
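Material: MrgX1-expressing HEK293 cells / Dosing: compound as first of three additions / Incubation: overnight seeding, then 1 h dark dye loading / Signal: Fluo-4 NW calcium fluorescence / Evaluation: B-scored fluorescence response ratio / Benchmarks: positive and negative control wells on each plate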
RGS4 act = RGS4 potentiators or activators, primary screen, cell-based, HEK293 M3R inducible RGS4, calcium flux | B-score at 10 µM | 0.92% of 310,000 active | AID 463111, 2010 | carbachol calcium flux Fluo4; active compounds read low;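 active = B-score of the integrated calcium signal more than 4 SD below the library mean, with starting fluorescence not abnormally high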;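 also: negative B-score means reduced calcium response which marks RGS4 activation or potentiation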
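Reagent: ECmax carbachol challenge; Test system: M3R-expressing HEK293 line, RGS4 induced by doxycycline; Schedule: overnight RGS4 induction, 30 min dye load 37 °C, 20 min compound RT; Detection: calcium dye Fluo4 fluorescence; Read-out: Agonist-evoked peak-minus-minimum fluorescence over baseline, integrated ratio, B score.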
The depositor's hits bear a star; i = inactive; . = no result shown. A selection: hits, their analogues and other compounds. The true share with any hit is near 3.8%.

SMILES	MrgX1 allo act	MrgX1 antag	Lipid droplet	RGS4 inh	MrgX1 agonist	RGS4 act
COc1ccc2c(CC(=O)N[C@@H](Cc3ccccc3)C(=O)O)cc(=O)oc2c1	i	i	6	i	i	i
CCOC(=O)NC(=O)/C(C#N)=C/c1ccc(N(C)C)cc1	i	i	2	i	54*	i
O=C(/C=C\Nc1cccc(F)c1)c1ccc2c(c1)OCO2	i	-4.7*	.	i	i	i
CCC(=O)Nc1ccc(N/C(N)=N/c2nc(C)cc(C)n2)cc1	i	i	-6	i	i	i
COc1ccc(CCN=C(N)C(C)c2ccccc2)cc1OC (configuration not stated)	i	i	-1	i	i	i
CCCCCCN(C(=O)CCCCCN1C(=O)NC(c2ccccc2)C(C(=O)OCc2ccccc2)=C1C)C(C(=O)NCCCC)c1ccc(OCC(=O)OC)c(C(=O)OC)c1 (configuration not stated)	.	.	52*	.	.	.
CC(=O)c1ccc(N=Nc2c(C)[nH]n(-c3ccccc3)c2=O)cc1	i	i	28	i	i	i
CN(C)/N=C/C=C1\CCC/C(=C/c2cccs2)C1=O	9.4*	i	-21	i	i	i
c1ccc(C2OC3c4cccc5cccc(c45)C3N2c2ccccc2)cc1 (configuration not stated)	i	i	4	i	34*	i
COc1ccc(-c2nc(CSCC(=O)NCc3ccco3)c(C)o2)cc1	i	-5.4*	.	i	i	i
Cc1cccc(C)c1NC(=O)NC1(C(=O)NCCCN2CCOCC2)CCCCC1	i	i	-6	i	i	i
Cc1cc2nc3ccc(=[N+](C)C)cc-3sc2cc1N	.	.	-12	i	.	-8.4*
O=C(COC(=O)C1CSC2(c3ccc(F)cc3)CCC(=O)N12)NC(=O)NC1CCCC1 (configuration not stated)	i	i	1	i	i	i
COc1ccccc1NC(=O)Nc1nc(CC(=O)N2CCN(c3ccccc3F)CC2)cs1	i	i	.	i	i	-7.1*
CN1CCN(C2=C(Cl)C(=O)N(c3ccc(Cl)cc3)C2=O)CC1	i	i	.	i	i	i
Cc1ccc(N=C2C(=O)Nc3ccc(Br)cc32)cc1	i	i	1	i	i	i
Cn1nnnc1Sc1ccc([N+](=O)[O-])cc1Cl	i	i	-12	i	i	i
Cc1c(N=C/C=C/c2ccccc2)c(=O)n(-c2ccccc2)n1C	i	i	.	i	i	-8.7*
CC(=O)C1C(c2ccc([N+](=O)[O-])cc2)c2c(noc2C)CC1(C)O (configuration not stated)	i	i	11	i	i	-8.5*
O=[N+]([O-])c1ccc2oc(C(O)c3cccc(Cl)c3)cc2c1 (configuration not stated)	8.5*	i	.	i	i	i
O=C(CN1CCN(c2nc(-c3ccccc3)cs2)CC1)NNC(=O)c1ccco1	i	i	29	i	i	i
Cc1ccc(CCN2CC(C(=O)NCCCOC(C)C)CC2=O)cc1 (configuration not stated)	i	-4.5*	-4	i	i	i
COc1cccc(N2C(=O)C(Cc3c[nH]c4ccccc34)NC2=S)c1 (configuration not stated)	i	i	4	i	i	i
Cc1nc2c(Br)cc(Br)cc2cc1O	i	i	9	i	i	i
Cn1c(-c2ccc3c(c2)OCO3)cnc1NCc1ccccc1	i	i	.	i	i	i
SMILES	MrgX1 allo act	MrgX1 antag	Lipid droplet	RGS4 inh	MrgX1 agonist	RGS4 act
CCOc1cc(CNCc2cccs2)ccc1OCC(=O)NC(C)(C)C	i	i	1	i	i	i
COc1ccc(N2CCN(CCNC(=O)Nc3ccc(C)cc3Cl)CC2)cc1	i	i	-3	i	i	i
CS(=O)(=O)c1nc(-c2ccco2)cc(C(F)(F)F)n1	i	i	.	i	i	-7*
O=C(O)c1cccc(N2C(=O)c3ccc(Oc4ccc(Cl)cc4)cc3C2=O)c1	i	i	-5	i	i	i
CN1CCN(C(=O)CCN2C(=O)c3ccccc3S2(=O)=O)CC1	i	-7.4*	.	i	i	i
CCCS(=O)(=O)N1CCc2cc(OC)c(OC)cc2C1	i	i	.	i	i	i
O=C(Nc1nc(-c2ccccc2)cs1)c1ccccc1NS(=O)(=O)c1ccc(F)cc1	i	i	-40	i	i	-7.2*
CCOC(=O)c1nc(S(C)(=O)=O)ncc1Cl	i	i	.	i	43*	i
COc1cccc(OC)c1NC(=O)CN1CCC(NC(=O)c2cccc(F)c2)CC1	i	i	2	i	i	i
Cc1ccc(S(=O)(=O)c2nnn3c2nc(NC2CCN(Cc4ccccc4)CC2)c2ccccc23)cc1C	8.3*	-11*	-6	i	i	i
COCCNC(=O)c1cccc(OC2CCN(C(C)COc3ccccc3)CC2)c1 (configuration not stated)	i	i	-1	i	32*	i
Cc1ccc(OCC(=O)NNC(=O)C2CCN(c3ncnc4sc(C)c(C)c34)CC2)cc1	i	i	.	i	i	i
CC1CCN(S(=O)(=O)c2cccc3cccnc23)CC1	i	i	-29	i	i	i
CC1=NOC(=O)/C1=C\c1ccc(-c2cccc(Cl)c2)o1	i	i	.	i	i	-8.9*
Cn1nc(C(=O)NCCOc2ccccc2)c2ccccc2c1=O	10*	i	7	i	i	i
O=C(COc1ccc(/C=C\[N+](=O)[O-])cc1)N1CCOCC1	i	i	-3	i	35*	i
O=C(Cc1cccs1)NCc1ccc(F)cc1	i	i	-13	i	i	i
CCOCCCNC(=O)c1cc2c(s1)-c1ccccc1SC2	i	i	-1	i	i	i
COCCCn1c(SCC(=O)OC2CCCCC2)nnc1-c1cccs1	i	-5.8*	.	i	i	i
